Source: PubChem BioAssay
Compounds with a hit are over-represented: about 3.4% of the library has one in this group of screens.
TAAR1 agonist: agonists of human TAAR1. Q96RJ0. CHO RD-HGA16 TAAR1, Fluo-8 calcium fluorescence; vehicle wells 0%, saturating PEA agonist 100%. activation, % at 3 µM. hit rate 0.99% among 360,000. AID 624467;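 active = activation above the mean activation of all test compounds in the run plus 3 SD, cut at about 38% in these data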
Target sequence (Q96RJ0 whole entry, looked up): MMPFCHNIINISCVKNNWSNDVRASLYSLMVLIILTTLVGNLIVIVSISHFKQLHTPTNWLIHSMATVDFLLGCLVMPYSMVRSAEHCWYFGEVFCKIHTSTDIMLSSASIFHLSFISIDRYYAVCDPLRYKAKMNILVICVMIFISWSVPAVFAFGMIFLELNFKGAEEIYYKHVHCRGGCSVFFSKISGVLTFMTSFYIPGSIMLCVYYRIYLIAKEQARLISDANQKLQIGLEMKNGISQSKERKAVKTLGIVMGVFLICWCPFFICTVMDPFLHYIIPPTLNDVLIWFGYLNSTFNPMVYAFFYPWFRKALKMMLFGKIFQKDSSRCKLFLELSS
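System: CHO-derived RD-HGA16 cells with stable Gα16 and human TAAR1 / Times: 17-24 h plating, Fluo-8 75 min 37 °C, 30 min RT / Technique: calcium-sensitive Fluo-8 signal, excitation 470-495, emission 515-575 nm / Measure: % activation relative to PEA EC100 response / Benchmarks: DMSO and PEA EC100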
GPR7 antag: antagonists of human GPR7 (neuropeptides B/W receptor 1); P48145; GPR7-expressing cells, fluorescence antagonist assay; inhibition, % at 4.4 µM; hit rate 1.1% among 290,000; AID 1861; in the data active = inhibition above about 16%, passing the limit was not always enough;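 note: cells stimulated with the agonist NPW; 0% = agonist with vehicle and 100% = vehicle without agonist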
Target sequence (P48145 whole entry, looked up): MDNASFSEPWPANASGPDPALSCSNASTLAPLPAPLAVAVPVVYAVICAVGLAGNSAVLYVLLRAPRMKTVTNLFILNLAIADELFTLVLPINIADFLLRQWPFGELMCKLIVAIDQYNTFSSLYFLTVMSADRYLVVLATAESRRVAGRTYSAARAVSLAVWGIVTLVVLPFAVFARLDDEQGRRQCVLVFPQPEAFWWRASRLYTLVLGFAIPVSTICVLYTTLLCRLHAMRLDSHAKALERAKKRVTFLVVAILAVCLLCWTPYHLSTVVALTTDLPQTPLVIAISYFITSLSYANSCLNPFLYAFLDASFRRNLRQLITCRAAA
LANA-H2A inh: blocks KSHV LANA binding to histone H2A/H2B | Q9QR71 | cell-free LANA-H2A/H2B peptide, fluorescence polarization | inhibition, % (no concentration beside the values) | hit rate 0.6% among 320,000; in the data active = inhibition mostly above about 10%, no sharp cut-off; inactive = mostly below about 6.7%
TRPN1 ag: agonists of zebrafish TRPN1 channel; HEK293 zebrafish TRPN1-YFP, Fluo-8 calcium fluorescence; 100% = response to 87 µM carbachol; activation, % at 3 µM; hit rate 0.18% among 220,000; AID 1424;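 active = activation above its plate's cutoff, the mean activation of test wells on that plate plus 3 SD, cut at about 19% in these data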;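 note: 0% = DMSO alone and 100% = 87 µM carbachol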
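Material: zebrafish TRPN1-YFP in HEK293 cells. Doses: one dose of 3 µM, 0.3% DMSO. Incubation: dye 1 h 37 °C plus 30 min RT. Measured by: intracellular calcium fluorescence with Fluo-8.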
TRPML3 ag: activates the human TRPML3 channel | Q8TDD5 | HEK293 TRPML3-YFP, Fluo-8 calcium fluorescence; 100% = the carbachol control signal | activation, % at 3 µM | hit rate 0.29% among 220,000;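 active = activation above its plate's cutoff, the mean activation of the plate's test wells plus 3 SD, cut at about 12% in these data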;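 note: 0% = DMSO only wells and 100% = carbachol wells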
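Test system: TRPML3-YFP stable HEK293 cells. Doses: single point at 3 µM. Incubation: dye loading 1 h 37 °C then 30 min ambient, 125 s read. Signal: Fluo-8 calcium dye fluorescence, ex 470-495, em 515-575 nm. Measure: percent activation from peak-to-basal fluorescence ratio, scaled between DMSO and carbachol.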
TAAR1 antag: human TAAR1 antagonism; inhibition, % at 3 µM; hit rate 1.5% among 360,000; CHO RD-HGA16 TAAR1, Fluo-8 calcium fluorescence, antagonist; Q96RJ0;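 active = inhibition above a per-plate cutoff, the mean inhibition of test compounds on that plate plus 3 SD, cut at about 49% in these data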;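 note: 0% = DMSO plus EC80 beta-PEA response and 100% = DMSO alone without agonist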
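System: RD-HGA16 CHO cells with stable hTAAR1 and Gα16 | Probe or stimulus: EC80 β-phenethylamine stimulus | Dosing: 3 µM, single point | Times: Dye loading 75 min at 37 °C, then 30 min room temperature | Measured by: Fluo-8 calcium-sensitive fluorescence | Read-out basis: % inhibition of agonist calcium response | Replicates: n of 1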
Numbers without * were called inactive; / = no result given; + = active, no number.

SMILES	TAAR1 agonist	GPR7 antag	LANA-H2A inh	TRPN1 ag	TRPML3 ag	TAAR1 antag
CCn1c(SCC(=O)O)nnc1-c1ccc(S(=O)(=O)N2CCCC2)cc1	2	3	3	/	/	3
COc1cc(C2c3cc4c(cc3OC(Nc3ccc(C(=O)O)cc3)C2C)OCO4)cc(OC)c1OC (stereo not given)	4	/	/	/	/	-28
COc1ccccc1N1CCN(S(=O)(=O)CCNC(=O)C23CC4CC(CC(C4)C2)C3)CC1	16	-10	0	/	/	58*
Cc1noc(C)c1COc1cccc(C(=O)Oc2ccc3c(c2)OCO3)c1	-1	18*	-3	0	0	3
CN[C@H]1C[C@H]2c3[nH]c4c(-c5ccccc5)cccc4c3CCN2C[C@H]1[C@H](C)O	4	/	/	/	/	3
Oc1cccc(CN2CCCCC2)c1	/	2	-9	1	1	/
O=C(CN1CCN(S(=O)(=O)c2ccc(Br)cc2)CC1)Nc1ccc(F)cc1F	15	13	-2	0	1	7
Cc1ccccc1Cn1ccc(NC(=O)c2cnn3c2NC(c2ccccc2)CC3C(F)(F)F)n1 (stereo not given)	13	9	+	0	0	-9
Cc1ccc(S(=O)(=O)NCc2ccncc2)cc1	5	-5	1	9	3	7
O=C(NCCNc1ccc(Cl)cc1[N+](=O)[O-])c1cccnc1	11	-5	12*	-1	0	22
Clc1ccc(Cn2ncc3c(N4CCN(c5ccccc5)CC4)ncnc32)cc1	12	/	/	/	/	57*
COc1ccc(N=CC2=C(Nc3ccc(OC)cc3)c3c(C)nn(-c4ccccn4)c3CC2)cc1	/	-2	60*	6	6	/
CCCCN(C(=O)c1cccc(-n2cnnn2)c1)c1c(N)n(CCCC)c(=O)[nH]c1=O	4	/	/	/	/	-12
Cc1cccnc1Nc1nc(-c2ccccc2)cs1	-1	-7	23*	/	/	-11
CCOC(=O)c1c(C)[nH]c(C(=O)COC(=O)C(C)N2C(=O)C3CCCCC3C2=O)c1C (stereo not given)	22	-10	-4	6	3	51*
CC(=O)c1ccc(NC(=O)Nc2ccc(Cl)cc2)cc1	42*	18	0	12	6	0
O=C(NCCN1CCN(Cc2ccccc2)CC1)Nc1cc(Cl)cc(Cl)c1	44*	8	2	2	2	23
O=C(c1cc2nc(-c3ccccc3)cc(C(F)(F)F)n2n1)N1CCN2CCCC2C1 (stereo not given)	0	5	5	/	/	-17
CCOc1cccc(C(=O)Nc2nc(-c3ccc(S(=O)(=O)N4CCOCC4)cc3)cs2)c1	14	-6	3	1	1	53*
COc1ccc(-c2cc(C(F)(F)F)n3nc(C(=O)N(C)Cc4ccccc4)cc3n2)cc1OC	-2	-15	18*	0	1	15
CC(Sc1nc2ccccc2[nH]1)C(=O)Nc1ccccc1F (stereo not given)	7	-5	13*	-1	0	-4
C[C@H]1COC(=O)[C@@H](CC(=O)OC(C)(C)C)C/C=C\C[C@H](CC(=O)NCCO)C(=O)N1	0	/	3	/	/	8
CCCSc1nsc(NC(=O)Nc2ccc(F)cc2F)n1	7	20	0	/	/	9
C=CC[C@@H](CC(=O)N[C@@H](CO)Cc1ccccc1)C(=O)N[C@@H](COC(=O)[C@@H](CC=C)CC(=O)OC(C)(C)C)Cc1c[nH]c2ccccc12	2	/	/	/	/	25
CC(C)CCNc1ncnc2c1nnn2Cc1ccccc1Cl	40*	0	-7	4	0	21
SMILES	TAAR1 agonist	GPR7 antag	LANA-H2A inh	TRPN1 ag	TRPML3 ag	TAAR1 antag
CC(=O)c1cccc(NC(=O)CSc2nnc(C(C)N(C)C)n2Cc2ccccc2)c1 (stereo not given)	-2	4	3	/	/	-3
CCCC(=O)OC[C@H]1CN(C2CCCC2)S(=O)(=O)c2c(Oc3ccc(F)cc3)cccc2O1	1	/	/	/	/	-18
Cn1ccnc1C(=O)C1CCCN(Cc2cn[nH]c2-c2ccc(-c3ccccc3)cc2)C1 (stereo not given)	1	-5	18*	-1	1	1
CC(C)C[C@H](NC(=O)C1CC1)C(=O)N1CCC[C@H]1C(=O)NCc1ccccc1	-1	/	/	/	/	2
CC(C)(C)OC(=O)C[C@@H]1C/C=C\C[C@@H](CC(=O)N(CCO)Cc2ccccc2)C(=O)NC[C@@H](c2ccccc2)OC1=O	13	/	5	/	/	23
O=C(Cc1cn(Cc2ccccc2)c2ccccc12)Nc1ccc(Nc2cccnc2)c(Br)c1	3	/	/	/	/	-2
COCCn1cnnc1SCC(=O)Nc1cccc(S(=O)(=O)N2CCCCCC2)c1	-1	20*	0	-1	0	9
CN1CCCCC(NC(=O)COCc2ccccc2)C1=O (stereo not given)	1	/	/	/	/	-15
CCc1ccc(OC(=O)c2cccnc2)cc1	4	10	-5	/	/	4
N/C(Cc1ccc(Cl)c(Cl)c1)=N\OC(=O)c1cccs1	1	20*	0	1	0	13
COc1cc(/C=C2\CC/C(=C\c3ccc(OCCO)c(OC)c3)C2=O)ccc1OCCO	29	5	-15	50*	27*	43
COc1cc(-c2cc(NC(C)=O)c3ncc(-c4ccc(F)cc4)n3c2)cc(OC)c1OC	13	/	/	/	/	52*
COc1ccccc1CN1CC(C(=O)NCc2ncccc2C)CCC1=O (stereo not given)	3	-5	0	/	/	-8
COc1ccc(N/N=C(\C#N)C(=N)N2CCCCC2)cc1	0	8	-1	0	0	-3
COc1cc(CNC[C@H]2O[C@@H](n3ccc(N)nc3=O)[C@H](O)[C@@H]2O)ccc1OCc1cccc(Cl)c1	2	/	/	/	/	-7
COc1cc2c(cc1OC)C(c1cccc(C)c1)CC(=O)N2 (stereo not given)	3	0	47*	-1	1	12
O=C(CCN1CCN(Cc2ccccc2)CC1)NNC(=O)Nc1cccc(Cl)c1	7	-4	1	/	/	-3
NCCCC(C(=O)O)N(C(=O)OCc1ccccc1)C(=O)OCc1ccccc1 (stereo not given)	1	/	/	/	/	2
COC(=O)C1=C(C)N(Cc2ccccc2C(F)(F)F)C(=NCc2cccc(C(F)(F)F)c2)NC1c1ccc(F)cc1 (stereo not given)	0	/	/	/	/	-15
CC(=O)Nc1cccc(-c2ccnc3c2CC(C)(C(=O)NCc2ccc(F)c(F)c2)O3)c1 (stereo not given)	3	/	/	/	/	-6
Cc1ccc(Cl)cc1N1CCN(Cc2nnnn2Cc2ccco2)CC1	10	-1	1	-1	-1	3
CCN(CC)S(=O)(=O)c1ccc(NC(=O)C2c3ccccc3Oc3ccccc32)cc1	41*	4	/	4	2	21
COc1ccc(CCNC(=S)Nc2ccccc2C)cc1	8	-9	4	0	0	15
C[C@H](O)[C@@H]1CN2CCc3ccc(-c4ccc5c(c4)OCO5)cc3[C@@H]2C[C@@H]1N(C)C(=O)c1cccc(Cl)c1	-2	/	/	/	/	-31
CCOc1ncccc1C(=O)OCC(=O)N1CCC(C)CC1	16	/	-2	/	/	-8
